Drawing on ChEMBL document CHEMBL2407090, “Design, synthesis, and optimization of novel epoxide incorporating peptidomimetics as selective calpain inhibitors” (J Med Chem, 2013), this text covers IC50, Ki and Activity for ten compounds.

Where only a bound is given, the exact number is not on record here.

For assay [1], the target named is T1, Calpain-1 catalytic subunit (Homo sapiens, UniProt P07384).
T1 sequence (P07384 whole entry): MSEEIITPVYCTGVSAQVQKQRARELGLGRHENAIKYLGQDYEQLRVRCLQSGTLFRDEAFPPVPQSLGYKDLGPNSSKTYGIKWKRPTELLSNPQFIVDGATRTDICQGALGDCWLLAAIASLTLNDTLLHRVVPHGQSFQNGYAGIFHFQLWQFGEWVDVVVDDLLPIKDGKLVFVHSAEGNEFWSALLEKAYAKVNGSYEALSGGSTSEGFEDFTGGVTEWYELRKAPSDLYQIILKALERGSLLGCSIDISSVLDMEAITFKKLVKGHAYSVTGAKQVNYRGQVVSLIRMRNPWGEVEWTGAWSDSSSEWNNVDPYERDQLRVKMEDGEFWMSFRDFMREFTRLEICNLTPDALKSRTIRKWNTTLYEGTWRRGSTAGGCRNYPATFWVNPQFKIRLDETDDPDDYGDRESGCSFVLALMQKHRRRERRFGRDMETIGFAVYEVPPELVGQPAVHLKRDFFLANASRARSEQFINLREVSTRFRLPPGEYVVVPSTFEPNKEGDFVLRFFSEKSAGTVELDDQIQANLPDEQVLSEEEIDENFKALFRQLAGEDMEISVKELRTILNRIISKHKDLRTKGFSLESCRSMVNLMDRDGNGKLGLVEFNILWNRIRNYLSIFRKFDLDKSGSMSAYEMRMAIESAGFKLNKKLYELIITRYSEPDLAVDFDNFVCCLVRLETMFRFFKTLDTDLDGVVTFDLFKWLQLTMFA
Briefly: Inhibition of human erythrocyte full length Cal1 using (DABCYL)TPLK-SPPSPR-(EDANS) as substrate after 20 min by FRET assay.

Assay [2] addresses T2, Calpain-1 catalytic subunit (Sus scrofa, UniProt P35750).
T2 sequence (P35750 whole entry): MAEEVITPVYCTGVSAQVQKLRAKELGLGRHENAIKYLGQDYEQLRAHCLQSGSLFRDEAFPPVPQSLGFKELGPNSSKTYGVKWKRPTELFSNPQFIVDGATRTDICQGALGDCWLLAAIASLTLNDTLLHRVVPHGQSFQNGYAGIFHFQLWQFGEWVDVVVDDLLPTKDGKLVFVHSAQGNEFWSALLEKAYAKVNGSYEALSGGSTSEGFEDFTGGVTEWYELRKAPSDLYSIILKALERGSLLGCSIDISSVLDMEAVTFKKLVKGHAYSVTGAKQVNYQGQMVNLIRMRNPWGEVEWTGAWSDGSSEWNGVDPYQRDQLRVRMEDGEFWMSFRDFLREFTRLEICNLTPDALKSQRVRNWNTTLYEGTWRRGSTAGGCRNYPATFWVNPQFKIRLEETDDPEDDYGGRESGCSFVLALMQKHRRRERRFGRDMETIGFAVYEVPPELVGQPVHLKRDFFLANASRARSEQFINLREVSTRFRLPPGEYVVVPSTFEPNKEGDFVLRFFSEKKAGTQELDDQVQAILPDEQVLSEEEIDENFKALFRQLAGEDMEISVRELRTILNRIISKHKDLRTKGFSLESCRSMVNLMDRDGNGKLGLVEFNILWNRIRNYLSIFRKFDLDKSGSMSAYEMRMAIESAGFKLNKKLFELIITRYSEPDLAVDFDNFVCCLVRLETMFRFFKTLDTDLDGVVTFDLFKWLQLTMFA
Kind of assay: Inhibition of pig full length Cal1 after using SucLLVYAMC as substrate by FRET assay. In outline: (§1)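 Enzyme (full-length porcine calpain 156 nM, with 1 mM CaCl2; or papain 236 pM) in 50 mM HEPES pH 7.6, 100 mM NaCl, 1 mM TCEP, 30 μM Suc-LLVY-AMC, inhibitor 0.5–50 μM; organic solvent <2 %, 30 °C. AMC release followed over time (Ex 346/Em 444 nm). Inhibition constants from varied enzyme and inhibitor concentrations; mean ± S.D. of triplicates.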

The next assay concerns the target T3, Papain (Carica papaya, UniProt P00784).
T3 sequence (P00784 whole entry): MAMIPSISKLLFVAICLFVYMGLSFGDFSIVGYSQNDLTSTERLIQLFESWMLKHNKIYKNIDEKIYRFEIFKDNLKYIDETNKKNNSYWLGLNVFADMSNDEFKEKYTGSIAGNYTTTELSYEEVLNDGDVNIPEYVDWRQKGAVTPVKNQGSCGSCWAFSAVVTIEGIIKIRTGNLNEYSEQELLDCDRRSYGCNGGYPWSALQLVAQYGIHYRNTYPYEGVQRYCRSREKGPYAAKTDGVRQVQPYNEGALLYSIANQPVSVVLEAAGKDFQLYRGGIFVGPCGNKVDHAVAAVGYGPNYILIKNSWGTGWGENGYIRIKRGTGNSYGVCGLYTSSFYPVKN
Briefly: Inhibition of papain after using SucLLVYAMC as substrate by FRET assay. The method, boiled down:
as §1

For assay [3], the target named is T4, Calpain-1 catalytic subunit (Rattus norvegicus) (UniProt P97571).
T4 sequence (whole entry): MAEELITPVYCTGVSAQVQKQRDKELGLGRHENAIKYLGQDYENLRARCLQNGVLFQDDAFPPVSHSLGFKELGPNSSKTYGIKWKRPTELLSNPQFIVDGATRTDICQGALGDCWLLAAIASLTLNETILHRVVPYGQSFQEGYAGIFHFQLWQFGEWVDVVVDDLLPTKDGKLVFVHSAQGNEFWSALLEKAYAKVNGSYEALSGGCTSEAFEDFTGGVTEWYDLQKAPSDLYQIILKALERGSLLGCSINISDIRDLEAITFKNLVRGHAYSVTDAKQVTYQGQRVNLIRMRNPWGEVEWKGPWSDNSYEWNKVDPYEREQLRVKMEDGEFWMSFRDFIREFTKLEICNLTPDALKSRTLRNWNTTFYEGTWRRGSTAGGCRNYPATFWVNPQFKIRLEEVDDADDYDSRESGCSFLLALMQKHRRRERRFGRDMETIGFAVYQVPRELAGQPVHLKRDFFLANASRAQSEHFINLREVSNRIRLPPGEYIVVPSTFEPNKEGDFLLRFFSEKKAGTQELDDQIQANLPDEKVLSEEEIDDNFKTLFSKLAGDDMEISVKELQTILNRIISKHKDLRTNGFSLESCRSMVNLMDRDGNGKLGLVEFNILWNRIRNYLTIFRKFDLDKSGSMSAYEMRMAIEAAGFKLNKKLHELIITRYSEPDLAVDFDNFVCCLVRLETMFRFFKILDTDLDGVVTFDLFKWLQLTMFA
Kind of assay: Binding affinity to recombinant rat […] Cal1 catalytic domain expressed in Escherichia coli BL21(DE3) assessed as modification of active site cysteine at 1 uM by LC-MS/MS analysis.

The compound `NS(=O)(=O)c1ccc(-n2cc(CNC(=O)[C@H](Cc3cscn3)NC(=O)[C@H]3O[C@@H]3C(=O)O)nn2)cc1` returned an IC50 in assay [1] greater than 1000 nM.
With `O=C(Nc1nc(-c2ccc(F)cc2)cs1)[C@H](Cc1cscn1)NC(=O)[C@H]1O[C@@H]1C(=O)O`, the Ki in assay [2] amounted to 2590 nM; on Papain, 5310 nM. In addition, the IC50 in assay [1] was 100 nM.
For the compound `CC(C)C[C@H](NC(=O)[C@H]1O[C@@H]1C(=O)O)C(=O)Nc1nc(-c2ccc(F)cc2)cs1`, in assay [3], the Activity result is “Dose-dependent effect”. Also, at Papain, the Ki amounted to 1620 nM.
As to `Cc1cc(C)c(-n2cc(CNC(=O)[C@H](Cc3cscn3)NC(=O)[C@H]3O[C@@H]3C(=O)O)nn2)c(C)c1`, the IC50 in assay [1] is greater than 1000 nM.
Same read-out and setting: in the case of `O=C(NCc1cn(-c2c(F)cccc2F)nn1)[C@H](Cc1cscn1)NC(=O)[C@H]1O[C@@H]1C(=O)O` it was greater than 1000 nM; in that of `O=C(NCc1cn(-c2cc(C(F)(F)F)cc(C(F)(F)F)c2)nn1)[C@H](Cc1cscn1)NC(=O)[C@H]1O[C@@H]1C(=O)O`, greater than 1000 nM.
In turn, `CC(C)C[C@H](NC(=O)[C@H]1O[C@@H]1C(=O)O)C(=O)NCCCCNS(=O)(=O)c1ccc(F)cc1` showed an IC50 in assay [1] of 150 nM. In other words, the sub-micromolar range.
In assay [1], `CC(C)C[C@H](NC(=O)[C@H]1O[C@@H]1C(=O)O)C(=O)NCCCCNC(=O)CCCCC1CCSS1` (stereo partly specified) displayed an IC50 of 100 nM.
Compound `CC(C)C[C@H](NC(=O)[C@H]1O[C@@H]1C(=O)O)C(=O)NCCCCNC(=O)CCCC[C@@H]1SC[C@@H]2NC(=O)N[C@@H]21` registered an IC50 in assay [1] of 100 nM.
Take `CC(C)C[C@H](NC(=O)[C@H]1O[C@@H]1C(=O)O)C(=O)NCCCCN=C(N)N` [E-64]: the Ki in assay [2] was determined as 3960 nM; at Papain it was 5080 nM. The compound also returned an IC50 in assay [1] of 100 nM. Also, the Activity entry in assay [3] is “Dose-dependent effect”.
